Assay results reported in ChEMBL document CHEMBL5058577, “EUbOPEN Chemogenomics Library 2 (Multiplex)” (2022).

System: HEK-293T
Assay: Multiplex assay against HEK293T
Format: toxicity, cell-based
Details: human
In short: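 Hoechst33342, BioTracker Green Microtubule Cytoskeleton Dye, MitoTracker Red and Annexin V Alexa Fluor 680 were added to live cells at seeding, and imaging on a CQ1 microscope at 37°C and 5% CO2 followed compound addition. Gating by CellPathfinder machine learning separated cells into Hoechst high-intensity objects or normal cells, then normal cells into healthy, pyknosed or fragmented nuclei, then pyknosed cells into mitotic or apoptotic. Per cents of healthy-nucleus cells are reported for the tubulin, mitochondrial-mass and membrane-permeability phenotypes.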

[1] = 12 h, 1 µM, compound concentration 1 uM, replicate 1
[2] = 12 h, 1 µM, compound concentration 1 uM, replicate 2
[3] = 12 h, 10 µM, compound concentration 10 uM, replicate 1
[4] = 12 h, 10 µM, compound concentration 10 uM, replicate 2
[5] = 24 h, 1 µM, compound concentration 1 uM, replicate 1
[6] = 24 h, 1 µM, compound concentration 1 uM, replicate 2
[7] = 24 h, 10 µM, compound concentration 10 uM, replicate 1
[8] = 24 h, 10 µM, compound concentration 10 uM, replicate 2
[9] = 48 h, 1 µM, compound concentration 1 uM, replicate 1
[10] = 48 h, 1 µM, compound concentration 1 uM, replicate 2
[11] = 48 h, 10 µM, compound concentration 10 uM, replicate 1
[12] = 48 h, 10 µM, compound concentration 10 uM, replicate 2

For O=C(NCCO)c1cccc(-c2cc(Nc3ccc(OC(F)(F)F)cc3)ncn2)c1, the “Population Apoptotic (%)” value [1] was 27%, the “Population Fragmented Nuclei (%)” value [1] was 7% and the “Population Healthy Nuclei (%)” value [1] was 78%. The “Population Hoechst High Intensity Objects (%)” value [1] was 8%, the “Population Membrane Permeable-Phenotype (%)” value [1] was 0% and the “Population Mitochondria Different-Phenotype (%)” value [1] was 47%. For the same compound, the “Population Mitotic Cells (%)” value [1] was 72%, the “Population Normal (%)” value [1] was 91% and the “Population Pyknosed Nuclei (%)” value [1] was 13%. The “Population Tubulin-Different-Phenotype (%)” value [1] was 23%, the “Total Cell Count” value [1] was 409 and the “Population Apoptotic (%)” value [2] was 40%. For the same compound, the “Population Fragmented Nuclei (%)” value [2] was 4%, the “Population Healthy Nuclei (%)” value [2] was 77% and the “Population Hoechst High Intensity Objects (%)” value [2] was 6%. For the same compound, the “Population Mitochondria Different-Phenotype (%)” value [2] was 60%, the “Population Mitotic Cells (%)” value [2] was 59% and the “Population Normal (%)” value [2] was 93%. The “Population Pyknosed Nuclei (%)” value [2] was 17%, the “Population Tubulin-Different-Phenotype (%)” value [2] was 16% and the “Total Cell Count” value [2] was 262. For the same compound, the “Population Apoptotic (%)” value [3] was 55%, the “Population Fragmented Nuclei (%)” value [3] was 6% and the “Population Healthy Nuclei (%)” value [3] was 76%. For the same compound, the “Population Hoechst High Intensity Objects (%)” value [3] was 10%, the “Population Membrane Permeable-Phenotype (%)” value [3] was 0% and the “Population Mitochondria Different-Phenotype (%)” value [3] was 69%. For the same compound, the “Population Mitotic Cells (%)” value [3] was 44%, the “Population Normal (%)” value [3] was 89% and the “Population Pyknosed Nuclei (%)” value [3] was 17%. The “Population Tubulin-Different-Phenotype (%)” value [3] was 49%, the “Total Cell Count” value [3] was 374 and the “Population Apoptotic (%)” value [4] was 63%. For the same compound, the “Population Fragmented Nuclei (%)” value [4] was 5%, the “Population Healthy Nuclei (%)” value [4] was 73% and the “Population Hoechst High Intensity Objects (%)” value [4] was 12%. For the same compound, the “Population Mitochondria Different-Phenotype (%)” value [4] was 74%, the “Population Mitotic Cells (%)” value [4] was 36% and the “Population Normal (%)” value [4] was 87%. The “Population Pyknosed Nuclei (%)” value [4] was 21%, the “Population Tubulin-Different-Phenotype (%)” value [4] was 26% and the “Total Cell Count” value [4] was 325. The “Population Apoptotic (%)” value [5] was 26%, the “Population Fragmented Nuclei (%)” value [5] was 11% and the “Population Healthy Nuclei (%)” value [5] was 78%. The “Population Hoechst High Intensity Objects (%)” value [5] was 4%, the “Population Membrane Permeable-Phenotype (%)” value [5] was 0% and the “Population Mitochondria Different-Phenotype (%)” value [5] was 21%. For the same compound, the “Population Mitotic Cells (%)” value [5] was 73%, the “Population Normal (%)” value [5] was 95% and the “Population Pyknosed Nuclei (%)” value [5] was 10%. The “Population Tubulin-Different-Phenotype (%)” value [5] was 15%, the “Total Cell Count” value [5] was 538 and the “Population Apoptotic (%)” value [6] was 41%. The “Population Fragmented Nuclei (%)” value [6] was 7%, the “Population Healthy Nuclei (%)” value [6] was 79% and the “Population Hoechst High Intensity Objects (%)” value [6] was 6%. For the same compound, the “Population Mitochondria Different-Phenotype (%)” value [6] was 38%, the “Population Mitotic Cells (%)” value [6] was 58% and the “Population Normal (%)” value [6] was 93%. The “Population Pyknosed Nuclei (%)” value [6] was 13%, the “Population Tubulin-Different-Phenotype (%)” value [6] was 17% and the “Total Cell Count” value [6] was 331. For the same compound, the “Population Apoptotic (%)” value [7] was 39%, the “Population Fragmented Nuclei (%)” value [7] was 5% and the “Population Healthy Nuclei (%)” value [7] was 80%. For the same compound, the “Population Hoechst High Intensity Objects (%)” value [7] was 7%, the “Population Membrane Permeable-Phenotype (%)” value [7] was 0% and the “Population Mitochondria Different-Phenotype (%)” value [7] was 61%. The “Population Mitotic Cells (%)” value [7] was 60%, the “Population Normal (%)” value [7] was 92% and the “Population Pyknosed Nuclei (%)” value [7] was 14%. For the same compound, the “Population Tubulin-Different-Phenotype (%)” value [7] was 38%, the “Total Cell Count” value [7] was 447 and the “Population Apoptotic (%)” value [8] was 50%. The “Population Fragmented Nuclei (%)” value [8] was 6%, the “Population Healthy Nuclei (%)” value [8] was 77% and the “Population Hoechst High Intensity Objects (%)” value [8] was 14%. For the same compound, the “Population Mitochondria Different-Phenotype (%)” value [8] was 56%, the “Population Mitotic Cells (%)” value [8] was 50% and the “Population Normal (%)” value [8] was 85%. For the same compound, the “Population Pyknosed Nuclei (%)” value [8] was 15%, the “Population Tubulin-Different-Phenotype (%)” value [8] was 22% and the “Total Cell Count” value [8] was 354. For the same compound, the “Population Apoptotic (%)” value [9] was 17%, the “Population Fragmented Nuclei (%)” value [9] was 12% and the “Population Healthy Nuclei (%)” value [9] was 80%. The “Population Hoechst High Intensity Objects (%)” value [9] was 3%, the “Population Membrane Permeable-Phenotype (%)” value [9] was 2% and the “Population Mitochondria Different-Phenotype (%)” value [9] was 17%. The “Population Mitotic Cells (%)” value [9] was 82%, the “Population Normal (%)” value [9] was 96% and the “Population Pyknosed Nuclei (%)” value [9] was 7%. For the same compound, the “Population Tubulin-Different-Phenotype (%)” value [9] was 13%, the “Total Cell Count” value [9] was 897 and the “Population Apoptotic (%)” value [10] was 37%. The “Population Fragmented Nuclei (%)” value [10] was 9%, the “Population Healthy Nuclei (%)” value [10] was 79% and the “Population Hoechst High Intensity Objects (%)” value [10] was 5%. The “Population Membrane Permeable-Phenotype (%)” value [10] was 0%, the “Population Mitochondria Different-Phenotype (%)” value [10] was 23% and the “Population Mitotic Cells (%)” value [10] was 62%. The “Population Normal (%)” value [10] was 94%, the “Population Pyknosed Nuclei (%)” value [10] was 10% and the “Population Tubulin-Different-Phenotype (%)” value [10] was 9%. For the same compound, the “Total Cell Count” value [10] was 476, the “Population Apoptotic (%)” value [11] was 41% and the “Population Fragmented Nuclei (%)” value [11] was 10%. The “Population Healthy Nuclei (%)” value [11] was 79%, the “Population Hoechst High Intensity Objects (%)” value [11] was 8% and the “Population Membrane Permeable-Phenotype (%)” value [11] was 1%. The “Population Mitochondria Different-Phenotype (%)” value [11] was 36%, the “Population Mitotic Cells (%)” value [11] was 58% and the “Population Normal (%)” value [11] was 91%. For the same compound, the “Population Pyknosed Nuclei (%)” value [11] was 10%, the “Population Tubulin-Different-Phenotype (%)” value [11] was 18% and the “Total Cell Count” value [11] was 595. The “Population Apoptotic (%)” value [12] was 58%, the “Population Fragmented Nuclei (%)” value [12] was 16% and the “Population Healthy Nuclei (%)” value [12] was 72%. For the same compound, the “Population Hoechst High Intensity Objects (%)” value [12] was 17%, the “Population Membrane Permeable-Phenotype (%)” value [12] was 0% and the “Population Mitotic Cells (%)” value [12] was 41%. For the same compound, the “Population Normal (%)” value [12] was 82%, the “Population Pyknosed Nuclei (%)” value [12] was 11% and the “Population Tubulin-Different-Phenotype (%)” value [12] was 13%. For the same compound, the “Total Cell Count” value [12] was 504.
